According to ChEMBL document CHEMBL1153988 (J Med Chem, 2009):
Activity calls are given as the source filed them. No cut-off for these calls is given here.

Columns and labels:
Mus musculus [1] = assay: Anticonvulsant activity in CF1 albino mouse assessed as protection against scMet-induced seizures at 100 mg/kg, ip after 0.5 hrs; format: functional, organism-based; parameters: dose 100 mg/kg
How it was run: (§1)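 Adult male CF no. 1 albino mice (18-25 g) dosed intraperitoneally with compound suspended in 0.5% methylcellulose (0.01 mL/g). Convulsant challenge given subcutaneously as a 0.85% pentylenetetrazol solution in 0.9% saline. Read-out is animals protected over animals tested, with neurotoxicity scored in parallel.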

Rattus norvegicus [2] = assay: Anticonvulsant activity in ip dosed albino Sprague-Dawley rat assessed as protection against pilocarpine-induced status epilepticus; format: functional
How it was run: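 Rat pilocarpine-induced status model: drug was given either at the first stage III seizure (time 0) or 30 min after status induction, […]. Seizure severity was scored on the Racine scale as protection or no protection. Time 0 used 12, 25, 50 and 100 mg/kg with 8 rats per dose. The 30 min arm used 50, 75 and 100 mg/kg with 7, 6 and 7 rats. ED50 was calculated.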

Mus musculus [3] = assay: Anticonvulsant activity in CF1 albino mouse assessed as protection against maximal electroshock-induced seizures at 30 mg/kg, ip after 4 hrs; format: functional, organism-based; parameters: dose 30 mg/kg
How it was run: (§2)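 Adult male CF no. 1 albino mice (18-25 g). Test compound suspended in 0.5% methylcellulose and given intraperitoneally at 0.01 mL/g body weight. Maximal electroshock challenge at the stated time. Read-out is the number of animals protected over the number tested; neurotoxicity is scored in parallel.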

Mus musculus [4] = assay: Anticonvulsant activity in CF1 albino mouse assessed as protection against maximal electroshock-induced seizures at 60 mg/kg, ip; format: functional, organism-based; parameters: dose 60 mg/kg; how it was run: as §2
Mus musculus [5] = assay: Anticonvulsant activity in CF1 albino mouse assessed as protection against maximal electroshock-induced seizures at 300 mg/kg, ip after 0.5 hrs; format: functional, organism-based; parameters: dose 300 mg/kg; how it was run: as §2
Mus musculus [6] = assay: Teratogenic effect in SWV mouse assessed as number of dead fetuses at 671 mg/kg, ip administered on morning of day 8 of gestation; format: toxicity, organism-based; parameters: dose 671 mg/kg, route intraperitoneal; conditions: in vivo
How it was run: (§3)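 Inbred SWV mouse strain highly susceptible to VPA-induced neural tube defects. Each dam received a single ip injection on gestation day 8.5, dosed within 1.8-4.2 mmol/kg, against a control of 25% aqueous Cremophor EL. Groups were compared with the control, and with the matched VPA sodium-salt dose, by Fisher's exact test (p < 0.05).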

Mus musculus [7] = assay: Teratogenic effect in SWV mouse assessed as number of litters at 502 mg/kg, ip administered on morning of day 8 of gestation; format: toxicity, organism-based; parameters: dose 502 mg/kg, route intraperitoneal; conditions: in vivo; how it was run: as §3
Mus musculus [8] = assay: Teratogenic effect in VPA-induced SWV mouse assessed as number of fetuses with neural tube deffects at 671 mg/kg, ip administered on morning of day 8 of gestation; format: toxicity, organism-based; parameters: dose 671 mg/kg, route intraperitoneal; conditions: in vivo; how it was run: as §3
Mus musculus [9] = assay: Anticonvulsant activity in CF1 albino mouse assessed as protection against maximal electroshock-induced seizures at 400 mg/kg, ip; format: functional, organism-based; parameters: dose 400 mg/kg; how it was run: as §2
Rattus norvegicus [10] = assay: Anticonvulsant activity in albino Sprague-Dawley rat assessed as protection against scMet-induced seizures at 50 mg/kg, po after 30 mins; format: functional
How it was run: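 Male Sprague-Dawley albino rats (100-150 g) were given the compound orally as a suspension in 0.5% methylcellulose. Seizures were induced by subcutaneous pentylenetetrazol, dissolved in 0.9% saline as a 2.82% solution. The read-out was animals protected over animals tested.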

Mus musculus [11] = assay: Teratogenic effect in SWV mouse assessed as number of litters at 671 mg/kg, ip administered on morning of day 8 of gestation; format: toxicity, organism-based; parameters: dose 671 mg/kg, route intraperitoneal; conditions: in vivo; how it was run: as §3
Mus musculus [12] = assay: Anticonvulsant activity in ip dosed CF1 albino mouse assessed as protection against scMet-induced seizures; format: functional
How it was run: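 Adult male CF no. 1 albino mice (18-25 g) dosed ip with compound suspended in 0.5% methylcellulose (0.01 mL/g body weight). Seizures were induced by subcutaneous pentylenetetrazol, given as a 0.85% solution in 0.9% saline. ED50 was found by varying the dose to give 3-4 points between 0% and 100% protection, then probit analysis with 95% confidence intervals.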

Rattus norvegicus [13] = assay: Anticonvulsant activity in albino Sprague-Dawley rat assessed as protection against scMet-induced seizures at 25 mg/kg, po; format: functional, organism-based; parameters: dose 25 mg/kg
How it was run: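 Oral dosing of male Sprague-Dawley rats (100-150 g) with compound in 0.5% methylcellulose. Convulsant challenge given subcutaneously as a 2.82% pentylenetetrazol solution in 0.9% saline. Groups of about 8 rats per dose. For quantitation, doses spanning 0% to 100% protection were fitted by probit analysis to give ED50 with 95% confidence interval.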

Mus musculus [14] = assay: Neurotoxicity in CF1 albino mouse at 300 mg/kg, ip after 0.5 hrs; format: toxicity, organism-based; parameters: dose 300 mg/kg, route intraperitoneal; conditions: in vivo
How it was run: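 Male CF no. 1 albino mice (18-25 g) received a single ip dose as a suspension in 0.5% methylcellulose. The read-out was the number of animals showing neurotoxicity (minimal motor impairment) over the number tested.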

Mus musculus [15] = assay: Teratogenic effect in SWV mouse assessed as resorptions at 336 mg/kg, ip administered on morning of day 8 of gestation; format: toxicity, organism-based; parameters: dose 336 mg/kg, route intraperitoneal; conditions: in vivo; how it was run: as §3
Mus musculus [16] = assay: Teratogenic effect in VPA-induced SWV mouse assessed as number of fetuses with neural tube deffects at 502 mg/kg, ip administered on morning of day 8 of gestation; format: toxicity, organism-based; parameters: dose 502 mg/kg, route intraperitoneal; conditions: in vivo; how it was run: as §3
Mus musculus [17] = species on record: Mus musculus; assay: Protective index, ratio of TD50 for CF1 albino mouse to ED50 for scMet-induced CF1 albino seizure mouse model; format: functional
How it was run: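 Ratio of TD50 to ED50 (MES or scMet) in male CF no. 1 mice (18-25 g) given ip doses in 0.5% methylcellulose. TD50 comes from minimal motor impairment: the dose was varied until four points lay between no impairment and all animals impaired. Both TD50 and ED50 were derived by probit analysis with 95% confidence intervals.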

Mus musculus [18] = assay: Anticonvulsant activity in CF1 albino mouse assessed as protection against scMet-induced seizures at 300 mg/kg, ip after 4 hrs; format: functional, organism-based; parameters: dose 300 mg/kg; how it was run: as §1

CC1(C)C(C)(C)C1(F)C(N)=O
Activity (Mus musculus [1]): Toxic | ED50 (Rattus norvegicus [2]): 23 mg/kg | Activity (Mus musculus [3]): Non-toxic | Activity (Mus musculus [4]): inactive | Activity (Mus musculus [5]): Toxic | Activity (Mus musculus [6]): 0 | Activity (Mus musculus [7]): 10 | Activity (Mus musculus [8]): 0 | Activity (Mus musculus [9]): Active | Activity (Rattus norvegicus [10]): 75% | Activity (Mus musculus [11]): 4 | ED50 (Mus musculus [12]): 38 mg/kg | Activity (Rattus norvegicus [13]): Active | Activity (Mus musculus [14]): Toxic | Activity (Mus musculus [15]): 9.8% | Activity (Mus musculus [16]): 0 | PI (Mus musculus [17]): 3.2 | Activity (Mus musculus [18]): Non-toxic
